pEC50: −log10 of the molar value. Calls of active or inactive are those of the source. The rule behind the calls is not given here.
Tests used:
[1] = molecular target: Pyruvate dehydrogenase kinase (Rattus norvegicus, UniProt Q63065+A6IPZ9+Q64536+O54937); assay: Inhibitory activity tested against Pyruvate Dehydrogenase Kinase (PDHK) receptor from rats.; type: protein assay
Outline: (§1)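 Commercial PDH complex used as the kinase-containing preparation. PDHK inhibition read spectrophotometrically as NADH production at 340 nm, measured with and without ATP. IC50 ± standard error, from purified substances.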

[2] = molecular target: Pyruvate dehydrogenase kinase (Rattus norvegicus) (UniProt Q63065+A6IPZ9+Q64536+O54937); assay: Inhibition of Pyruvate Dehydrogenase Kinase (PDHK) receptor from rats; Inactive; type: protein assay; outline: as §1
[3] = test system: Rattus norvegicus; assay: In vivo %control of lactate in normal Sprague-Dawley rats after 2 hr at a dose of 300 umol/Kg; Not active; type: functional, organism-based
Outline: (§2)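 Male Sprague-Dawley rats, about 200 g, randomly assigned to groups (n = 6/group) and fasted 24 h. Single oral dose of compound in 0.5% carboxymethylcellulose/0.2% Tween-80 (1 mL/100 g), or vehicle alone. Blood taken 2 h post-dose into heparin/fluoride tubes; lactate measured on a biochemistry analyzer. Expressed as percent of vehicle control; groups compared by two-tailed unpaired t-test.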

[4] = test system: Rattus norvegicus; assay: In vivo %control of lactate in normal Sprague-Dawley rats after 2 hr at a dose of 30 umol/Kg; Not active; type: functional, organism-based; outline: as §2
[5] = species on record: Homo sapiens; assay: Effective concentration required to increase the oxidation of lactate in cellular assay using Human Skin Fibroblasts; type: functional
Outline: (§3)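 Human fibroblasts harvested with trypsin 2-4 days post-confluence and assayed in suspension ((3.5-5) × 10^5 cells per tube) with test compound or solvent control. Equilibrated at 37 °C, then started with DMEM-S containing 25 µM lactate and 0.2 µCi/mL d,l-[1-14C]lactate. Gassed with 95% O2/5% CO2 and shaken 25 min at 37 °C. Stopped with TCA; released 14CO2 trapped and counted by scintillation. EC50 ± standard error.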

[6] = test system: Rattus norvegicus; assay: In vivo %control of lactate in normal Sprague-Dawley rats after 2 hr at a dose of 300 umol/Kg; type: functional; outline: as §2
[7] = species on record: Homo sapiens; assay: Effective concentration required to increase the oxidation of lactate in cellular assay using Human Skin Fibroblasts; Inactive; type: functional; outline: as §3
[8] = test system: Rattus norvegicus; assay: In vivo %control of lactate in normal Sprague-Dawley rats after 2 hr at a dose of 30 umol/Kg; type: functional; outline: as §2

IC50 [1] [µM] | SMILES | further results
6.7 | C[C@@](O)(C(=O)N1CCN(C(=O)c2ccc(C#N)cc2)CC1)C(F)(F)F | –
0.173 | C[C@@H]1CN(C(=O)[C@@](C)(O)C(F)(F)F)CCN1C(=O)c1ccccc1 | –
260 | O=C(N1CCC(Cc2ccccc2)CC1)C1(O)CC1 | –
47 | O=C(Nc1ccccc1Cl)C(Cl)Cl | –
5 | CC(C)(O)C(=O)Nc1ccccc1Cl | –
15 | C[C@@H]1CN(C(=O)[C@@](C)(O)C(F)(F)F)CCN1C(=O)c1ccc(C(=O)c2ccccc2)cc1 (stereo in doubt; 11r) | –
20 | CCC(O)(C(=O)Nc1ccccc1Cl)C(F)(F)F (stereo not drawn) | –
0.037 | C[C@@H]1CN(C(=O)[C@@](C)(O)C(F)(F)F)CCN1S(=O)(=O)c1ccccc1 | NA [4]: inactive
0.0091 | C[C@@H]1CN(C(=O)[C@@](C)(O)C(F)(F)F)[C@@H](C)CN1/C(=N/C#N)Oc1ccccc1 | –
74 | CC(=O)N1CCC(Cc2ccccc2)CC1 | IA [7]: inactive
31.7 | C[C@@](O)(C(=O)N1CCN(C(=O)c2ccccc2)CC1)C(F)(F)F | –
180 | C/N=C(\S)N1CC=C(C(C)(C)C)CC1 | –
23 | CCC(C)(O)C(=O)Nc1ccccc1Cl (stereo not drawn) | –
75 | CCCC1CCN(C(=O)[C@](C)(O)C(F)(F)F)CC1 | –
14 | CCC(O)(C(=O)NC1C2CC3CC(C2)CC1C3)C(F)(F)F (stereo not drawn) | –
49 | C[C@@H]1CN(S(=O)(=O)c2cccc3ccccc23)[C@@H](C)CN1C(=O)[C@@](C)(O)C(F)(F)F | –
11 | C[C@](O)(C(=O)NC1C2CC3CC(C2)CC1C3)C(F)(F)F (stereo partly drawn) | –
2.59 | C[C@@](O)(C(=O)N1CCCN(c2cc(Cl)ccn2)CC1)C(F)(F)F | –

Continued, compound first:

SMILES | IC50 [1] [µM] | further results
C[C@@H]1CN(C(=O)[C@@](C)(O)C(F)(F)F)[C@@H](C)CN1C(=O)c1cc(Cl)cc(Cl)c1 | 0.0033 | –
C[C@@](O)(C(=O)N1CCN(c2cc([N+](=O)[O-])ccn2)CC1)C(F)(F)F | 2.84 | –
CCCC1CCN(C(=O)C(C)(OC)C(F)(F)F)CC1 (stereo not drawn) | – | IA [2]: inactive
C[C@@H]1CN(C(=O)[C@@](C)(O)C(F)(F)F)CCN1S(=O)(=O)c1ccc(C(C)(C)C)cc1 | 0.036 | –
C[C@@](O)(C(=O)NC1C2CC3CC(C2)CC1C3)C(F)(F)F (stereo partly drawn) | 0.3 | NA [3]: inactive
O=C(Nc1ccc(Cl)cc1)N1CCC(Cc2ccccc2)CC1 | – | IA [2]: inactive
CC(O)(C(=O)N1CCCCC1)C(F)(F)F (stereo not drawn) | 23.9 | –
CC(O)C(=O)N1CCC(Cc2ccccc2)CC1 (stereo not drawn) | 310 | –
CN(C)C(=O)N1CCC(Cc2ccccc2)CC1 | 416 | –
COC(=O)c1ccc(C(=O)N2C[C@H](C)N(C(=O)[C@@](C)(O)C(F)(F)F)C[C@H]2C)cc1 | 0.019 | –
C[C@@](O)(C(=O)N1CCN(c2ccccc2)CC1)C(F)(F)F | 4.16 | pEC50 [5]: 4.60; Control [6]: 68%
CNS(=O)(=O)N1CCC(Cc2ccccc2)CC1 | – | IA [2]: inactive
CNC(=O)N1CCC(Cc2ccccc2)CC1 | 22.4 | IA [7]: inactive
CC1CCCCN1C(=O)[C@@](C)(O)C(F)(F)F (stereo partly drawn) | 2 | –
C[C@@](O)(C(=O)N1CCN(Cc2ccccc2)CC1)C(F)(F)F | 19.9 | –
CNS(=O)(=O)Nc1ccccc1Cl | – | IA [2]: inactive
C[C@@H]1CN(C(=O)[C@@](C)(O)C(F)(F)F)CCN1C(=O)C1CCCCC1 | 0.064 | Control [8]: 77%
C[C@@H]1CN(C(=O)[C@@](C)(O)C(F)(F)F)CCN1S(=O)(=O)c1cccc2ccccc12 | 0.025 | NA [4]: inactive
CCCC1CCN(C(=O)[C@@](C)(O)C(F)(F)F)CC1 | 3.1 | –
C[C@@H]1CN(C(=O)[C@@](C)(O)C(F)(F)F)CCN1/C(=N/C#N)Oc1ccccc1 | 0.049 | Control [8]: 65%
C[C@@H]1CN(C(=O)[C@@](C)(O)C(F)(F)F)[C@@H](C)CN1C(=O)c1ccc(C(=O)c2ccccc2)cc1 | 0.0198 | –
CC1(C(F)(F)F)OC(=O)N(C2CCCCC2)C1=O (stereo in doubt; 8) | – | IA [2]: inactive
O=C(C(Cl)Cl)N1CCC(Cc2ccccc2)CC1 | 0.179 | pEC50 [5]: 5.95; NA [3]: inactive
CNS(=O)(=O)NC1C2CC3CC(C2)CC1C3 (stereo not drawn) | – | IA [2]: inactive

— ChEMBL document CHEMBL1133665, “Secondary amides of (R)-3,3,3-trifluoro-2-hydroxy-2-methylpropionic acid as inhibitors of pyruvate dehydrogenase kinase” (J Med Chem, 2000)
